Experimental data reported in ChEMBL document CHEMBL1121507, “Bronchodilator and antiulcer phenoxypyrimidinones” (1980).

Legend:
Cavia porcellus [1] = test: Evaluation of bronchodilator activity at dose 60 mg/kg perorally 1 hr prior to histamine aerosol exposure.; type: functional; conditions: route oral
In short: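 Guinea pigs received drug po, dissolved in 1 N HCl or suspended in vehicle, 1 h before challenge. The challenge was 0.4% aqueous histamine nebulized at 6 psi into a closed chamber. Respiratory status was scored 0–4 (4 = unconsciousness). Percent protection compares the total score of 8 treated animals with a control group of 8 (control = 0, complete protection = 100), giving a single value.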

Rattus norvegicus [2] = test: Evaluation of antiulcer activity (% decrease in total number of lesions in cold-restraint, stressed rats) at peroral dose 10 mg/kg.; type: functional; conditions: route oral
In short: (§1)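 Nonfasted female Sprague–Dawley rats (90–120 g) were immobilized supine and held at 12 °C for 3 h to induce gastric ulceration. Drug was suspended in saline with 10 g/L carboxymethylcellulose and 1 g/L Tween 80 and given po or ip 3 h before stress. Rats were then killed and stomachs removed. Readout: percent decrease in total lesion number versus controls. Active: p ≤ 0.05.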

Rattus norvegicus [3] = test: Evaluation of antiulcer activity( percent decrease in total number of lesions in cold-restraint, stressed rats) at intraperitoneal dose at 100 mg/kg; Inactive; type: functional; in short: as §1
Rattus norvegicus [4] = test: Evaluation of antiulcer activity (percent decrease in total number of lesions in cold-restraint, stressed rats) at peroral dose 10 mg/kg; Inactive; conditions: route oral
Rattus norvegicus [5] = test: Evaluation of antiulcer activity( percent decrease in total number of lesions in cold-restraint, stressed rats) at intraperitoneal dose at 100 mg/kg; Active; type: functional; in short: as §1
Rattus norvegicus [6] = test: Evaluation of antiulcer activity (percent decrease in total number of lesions in cold-restraint, stressed rats) at intraperitoneal dose at 100 mg/kg; Inactive; type: functional; in short: as §1
Rattus norvegicus [7] = test: Evaluation of antiulcer activity (percent decrease in total number of lesions in cold-restraint, stressed rats) at intraperitoneal dose at 100 mg/kg; Active; type: functional; in short: as §1
Cavia porcellus [8] = test: Evaluation of bronchodilator activity at dose 60 mg/kg perorally 1 hr prior to histamine aerosol exposure; 20-30; type: functional; conditions: route oral
In short: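 Guinea pigs got 60 mg/kg po, either dissolved in 1 N HCl or suspended in vehicle; controls got vehicle. After 1 h each was challenged with histamine aerosol: 0.4% aqueous histamine nebulized at 6 psi into a closed chamber. Respiration was scored 0–4, with 4 being unconsciousness. Percent protection came from comparing the total score of eight treated animals with a control group of eight, giving a single value.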

Rattus norvegicus [9] = test: Evaluation of antiulcer activity (percent decrease in total number of lesions in cold-restraint, stressed rats) at peroral dose 10 mg/kg; Active; type: functional; conditions: route oral; in short: as §1

Row | SMILES | Protection (Cavia porcellus [1]) [%] | Decrease (Rattus norvegicus [2]) [%] | further results
1 | COc1cccc(Oc2cncnc2O)c1 | 7 | 0 | –
2 | Oc1ncc(Sc2ccc(Cl)cc2)cn1 | 63 | – | –
3 | Oc1ncc(Oc2ccccc2)c(O)n1 | 25 | 22 | –
4 | Oc1ncncc1Oc1ccc(Cl)c(Cl)c1 | 45 | – | –
5 | Oc1ncc(Sc2ccccc2)cn1 | 23 | 45 | Decrease (Rattus norvegicus [3]): 47%
6 | Cc1ccc(Oc2cnc(O)nc2)c(C)c1 | – | – | Decrease (Rattus norvegicus [3]): 0%; Decrease (Rattus norvegicus [4]): 6%
7 | Oc1ncc(Oc2ccc(Cl)cc2)c(O)n1 | 50 | 35 | –
8 | Cc1ccc(Oc2cnc(O)nc2O)cc1 | 35 | 0 | –
9 | Oc1ncc(Oc2cccc(C(F)(F)F)c2)cn1 | 26 | 39 | –
10 | CC(C)c1ccc(Oc2cnc(O)nc2)cc1 | 0 | 0 | Decrease (Rattus norvegicus [3]): 9%
11 | Oc1ncncc1Oc1ccc(F)cc1 | 80 | 28 | –
12 | Oc1ncc(Oc2ccc(F)cc2)cn1 | 66 | 0 | Decrease (Rattus norvegicus [3]): 0%
13 | COc1cccc(Oc2cnc(O)nc2)c1 | 3 | 55 | Decrease (Rattus norvegicus [5]): 82%
14 | C[S+]([O-])c1ccc(Oc2cnc(O)nc2)cc1 (centres undefined) | 10 | 50 | Decrease (Rattus norvegicus [3]): 0%
15 | Oc1ncncc1Oc1ccc(Cl)cc1 | 92 | – | Decrease (Rattus norvegicus [6]): 0%
16 | Cc1ccc(Oc2cncnc2O)cc1 | 92 | 27 | –
17 | Cc1cccc(Sc2cnc(O)nc2)c1 | – | – | Decrease (Rattus norvegicus [7]): 78%; Decrease (Rattus norvegicus [4]): 0%
18 | Cc1ccc(Sc2cnc(O)nc2)cc1 | 26 | 18 | Decrease (Rattus norvegicus [5]): 64%
19 | Cn1c(=O)c2nc[nH]c2n(C)c1=O.O [THEOPHYLLINE] | – | – | Protection (Cavia porcellus [8]): 20%
20 | Cc1cccc(Oc2cnc(=O)[nH]c2)c1 [TOLIMIDONE] | 3 | – | Decrease (Rattus norvegicus [9]): 38%; Decrease (Rattus norvegicus [5]): 70%
